Experimental findings from the RNAGym collection of RNA variant scans (doi:10.1126/science.aae0568) are described below.

First the molecules themselves.
B1: tRNA (parent)
chain: GUUCCGUUGGCGUAAUGGUAACGCGUCUCCCUCCUAAGGAGAAGACUGCGGGUUCGAGUCCCGUACGGAACG

Variants at the floor of the assay were thinned out. A value given as a limit tells only on which side of the number the result lay.

In the data set the parent is B1. The experiment in a line: yeast fitness relative to wild type (ratio to wild type); higher = fitter; tRNA-Arg(CCU), competitive growth, 37 C, YPD. The method, boiled down:
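Variants of the tRNA-Arg(CCU) gene, chemically synthesised with a 3% per-site mutation rate at 69 sites, were placed at the native genomic locus in Saccharomyces cerevisiae. The pooled strains were competed in YPD at 37°C for 24 hours in six parallel replicates. Gene amplicons from the start population and from each end population were read by 100-nucleotide paired-end sequencing. Darwinian fitness relative to wild type came from changes in genotype frequencies; genotypes needed ≥ 100 starting reads, and estimates < 0.5 were set to 0.5.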
For C61A C62U A65U A69C, the yeast fitness turned out to be 0.52.

For the variant G56A A69C A70U, the yeast fitness came out at 0.825.

With G50C C61A, the yeast fitness worked out at 0.544.

Take G56A A70U: the yeast fitness came out at 0.918.

Turning to C55G A57C C61A C66U, the yeast fitness worked out at 0.544.

Consider G56C A69U A70U, for which the yeast fitness is at most 0.5.

C61G G63C G68A: the yeast fitness was at most 0.5.

C49U C55G G63A: the yeast fitness is at most 0.5.

With G50C C55A, the yeast fitness is 0.619.

On to G63A A65U, for which the yeast fitness was 0.945.

As to C55U C66A, the yeast fitness amounted to 0.656.

For A57G U64C A65C, the yeast fitness amounted to 0.506.

Consider G56A G58A G67C, for which the yeast fitness was found to be 0.679.

For the variant G51C G56A, the yeast fitness came to 0.698.

In the case of G50A U64C, the yeast fitness came out at 0.966.

Regarding C49A G52C, the yeast fitness was 0.527.

On to G52C A57C G63C U64C, for which the yeast fitness was at most 0.5.

Regarding U53G U59C C66U, the yeast fitness was at most 0.5.

As for C61U G68C, the yeast fitness came to 0.68.

Take C61U G68A: the yeast fitness was 0.711.

With C61U G68U, the yeast fitness was found to be 0.639.

With G56A A69U, the yeast fitness was 1.01.

With G52C A57U C62U C66G, the yeast fitness is at most 0.5.

For G56A G68C, the yeast fitness was 0.838.

As for C49G G56A G63A, the yeast fitness was found to be 0.584.

Consider C49G G50C C62U, for which the yeast fitness turned out to be 0.539.

Regarding C62U A65C A70C, the yeast fitness turned out to be 0.619.

For the variant C49U G50C, the yeast fitness was 0.815.

In the case of G56C A65G A70U, the yeast fitness worked out at 0.587.

For the variant C55G A69G, the yeast fitness was determined as 0.627.

Take C55G A69U: the yeast fitness stood at 0.636.

Consider C55U C61A G68A, for which the yeast fitness is at most 0.5.

As for C62U U64C, the yeast fitness stood at 1.02.

For G52A A57C A69U, the yeast fitness was determined as 0.565.

Consider C61U A65U, for which the yeast fitness is 0.724.

Take A57G C60U G68C: the yeast fitness came out at 0.527.

Turning to G48C G52C C55U, the yeast fitness is at most 0.5.

C62U G67C: the yeast fitness came to 0.917.

C55G A57U: the yeast fitness stood at 0.633.

Turning to U53A C55U, the yeast fitness stood at 0.545.

As to G51C C61A, the yeast fitness was 0.516.

On to C55U C62G, for which the yeast fitness came to 0.739.

On to U53A A69C, for which the yeast fitness stood at 0.622.

In the case of U53A A69U, the yeast fitness is 0.891.

U59G C66A: the yeast fitness was 0.62.

In the case of C62A A70C, the yeast fitness was 0.955.

Consider G52A C55G A57U, for which the yeast fitness was at most 0.5.

For the variant U64A, the yeast fitness turned out to be 0.972.

In the case of U64G, the yeast fitness turned out to be 0.993.

For the variant U64C, the yeast fitness amounted to 0.985.

On to G48C C62A, for which the yeast fitness worked out at 0.771.

For the variant G48C G52C A57C G58A C66U, the yeast fitness was at most 0.5.

In the case of G51A C60U C61U A65G A69C, the yeast fitness came out at 0.594.

As to U53A G58A G68U, the yeast fitness was at most 0.5.

As to C49U A65G C66G, the yeast fitness is at most 0.5.

On to C62U C66U, for which the yeast fitness came out at 1.06.

G48A G68A: the yeast fitness amounted to 0.998.

Regarding G52C U59G, the yeast fitness came to 0.538.

G52C U59A: the yeast fitness turned out to be 0.598.

Consider C55G A65C G67A, for which the yeast fitness was at most 0.5.

For G56A A65U, the yeast fitness amounted to 0.978.

On to G50C C55U A69G, for which the yeast fitness was 0.554.

Regarding G51A C61A C62G, the yeast fitness is at most 0.5.

For G63U A69U, the yeast fitness stood at 0.83.

Regarding C55U A65U, the yeast fitness is 0.794.

Regarding G50A A57G, the yeast fitness stood at 0.944.

With G50A A57U, the yeast fitness was 0.6.

Take G51A G58A: the yeast fitness worked out at 0.967.

As for C61U A69U A70U, the yeast fitness came out at 0.678.

As for G48C G63A A65G, the yeast fitness was determined as 0.71.

For the variant C49G G63C A69U, the yeast fitness was 0.651.

In the case of U54G A70U, the yeast fitness is 0.678.

For G48A U54G, the yeast fitness came out at 0.686.

For C55A G68C, the yeast fitness amounted to 0.674.

Take C55G G56A: the yeast fitness stood at 0.628.

Consider A65G C66U, for which the yeast fitness was determined as 0.993.

On to A65G C66A, for which the yeast fitness was 0.716.

On to G50C G56C, for which the yeast fitness was found to be 0.614.

Take C61G G63A A70U: the yeast fitness worked out at 0.562.

In the case of C49U A70C, the yeast fitness was 1.02.

Turning to C62A C66U, the yeast fitness was determined as 0.694.

For C62A C66G, the yeast fitness was 0.718.

On to G48A C62G, for which the yeast fitness worked out at 0.951.

Consider G52A G68A, for which the yeast fitness was 0.678.

In the case of G58A G67C, the yeast fitness came out at 0.988.

In the case of G58C A69U, the yeast fitness came to 0.846.

Take G52C A57U C60U C62U: the yeast fitness was at most 0.5.

As to G52A A57C A65C, the yeast fitness is 0.647.

As to C55A A70U, the yeast fitness was 0.658.

With C49G G63C G68C, the yeast fitness was at most 0.5.

For the variant G63A C66A, the yeast fitness worked out at 0.72.

Turning to C61A G67C, the yeast fitness stood at 0.664.

Regarding G50A G68A, the yeast fitness came to 0.915.

Regarding C60A G67C, the yeast fitness was 0.654.

Consider U64A A69U, for which the yeast fitness worked out at 0.834.

Consider G58C G67A, for which the yeast fitness worked out at 0.807.

For G58C G67C, the yeast fitness was found to be 1.17.

With C62G A65U, the yeast fitness came out at 0.75.

For the variant G50A A57C C60G C61U, the yeast fitness is at most 0.5.

G58C C61A A65U: the yeast fitness was at most 0.5.

C49A G56A A57U: the yeast fitness is at most 0.5.

With C49U A57U G58C, the yeast fitness is at most 0.5.

C60U C61G: the yeast fitness is 0.643.

Regarding G48C C61U, the yeast fitness turned out to be 0.733.

For the variant C49A A65C, the yeast fitness is 0.686.

Turning to A57G U59C A69U, the yeast fitness came to 0.748.

On to G52C U53C, for which the yeast fitness was at most 0.5.

Regarding C49A A70C, the yeast fitness was 0.743.

Turning to A57C C60U A69C, the yeast fitness was at most 0.5.

As to G50U A69C, the yeast fitness stood at 0.958.

Consider C49A G50C, for which the yeast fitness came to 0.572.

Consider C49A C61U C62G, for which the yeast fitness is at most 0.5.

With C49U G58A A65G, the yeast fitness was 1.

For G56C C61U, the yeast fitness turned out to be 0.747.

Regarding C49U G67U, the yeast fitness stood at 0.885.

As to C49U G67C, the yeast fitness worked out at 0.851.

Regarding U54G A69U, the yeast fitness was determined as 0.648.

Turning to U54A C61G A65U, the yeast fitness is at most 0.5.

On to U64C A70C, for which the yeast fitness is 0.967.

On to G56A G67U, for which the yeast fitness was 0.99.

For U59A, the yeast fitness turned out to be 0.973.

For the variant U59G, the yeast fitness was 1.01.

As to U59C, the yeast fitness worked out at 1.

Take G48A G52A: the yeast fitness amounted to 0.976.

With G52C A70C, the yeast fitness was found to be 0.715.

G52C A70G: the yeast fitness came to 0.637.

With G50C C60G, the yeast fitness is at most 0.5.

C49A C60U G68C: the yeast fitness is at most 0.5.

G63C A65C C66A: the yeast fitness was at most 0.5.

Take C60A A69G: the yeast fitness was determined as 0.56.

As to C55U A69C, the yeast fitness was determined as 0.762.

Regarding C62U A65U G67A, the yeast fitness is 0.532.

For the variant U54G A65C, the yeast fitness amounted to 0.606.

As to G50A G51C C60G, the yeast fitness is at most 0.5.

With A57C A65C A70C, the yeast fitness is 0.571.

As to G50A G51A, the yeast fitness was determined as 0.645.

Take C49G A65C: the yeast fitness was 0.733.

As to G63A C66G A69G, the yeast fitness was at most 0.5.

As for A57U A65C C66G, the yeast fitness was at most 0.5.

In the case of C49A C60A, the yeast fitness came to 0.52.

On to G50C G51C, for which the yeast fitness amounted to 0.522.

For the variant U54C G56A, the yeast fitness amounted to 0.788.

Take G48C U64G: the yeast fitness is 0.714.

Take C55A C62G: the yeast fitness was 0.543.

For the variant G48A G52C G67C, the yeast fitness is at most 0.5.

G50U C66U: the yeast fitness worked out at 0.96.

On to C49U C60U A69C, for which the yeast fitness was found to be 0.566.

Turning to A57U G68C, the yeast fitness stood at 0.652.

On to A57G A65G C66U, for which the yeast fitness was found to be 0.65.

In the case of G50A G58C, the yeast fitness is 1.01.

As for G50A C55U A65G, the yeast fitness was at most 0.5.

Consider U59G C60G, for which the yeast fitness is 0.638.

As to U59G C60U, the yeast fitness was 0.63.

With G48C G68C, the yeast fitness came out at 0.789.

Take G48C G68U: the yeast fitness came out at 0.771.

Regarding G56C G58A, the yeast fitness was 0.607.

Regarding G56C G58C, the yeast fitness amounted to 0.563.

Take U54G G63C: the yeast fitness was at most 0.5.

As to C49A C60G A70C, the yeast fitness was at most 0.5.

In the case of C62U A70G, the yeast fitness worked out at 0.997.

Take G58A G68C: the yeast fitness is 1.01.

For C61G A69U, the yeast fitness amounted to 0.635.

G51A A70G: the yeast fitness is 0.85.

As for G50C A69C, the yeast fitness stood at 0.67.

In the case of G50C A69U, the yeast fitness was determined as 0.833.

For G51A C66G, the yeast fitness stood at 0.704.

As for G50A G51C A65C, the yeast fitness was at most 0.5.
